{
  "source": "ChEMBL document CHEMBL2346655",
  "about": "“Synthesis and in vitro biological evaluation of 2,6,9-trisubstituted purines targeting multiple cyclin-dependent kinases” (Eur J Med Chem, 2013)",
  "key": {"CDK9/cyclin T1": {"target": "CDK9/cyclin T1 (Homo sapiens, UniProt P50750)", "sequence (O60563 whole entry)": "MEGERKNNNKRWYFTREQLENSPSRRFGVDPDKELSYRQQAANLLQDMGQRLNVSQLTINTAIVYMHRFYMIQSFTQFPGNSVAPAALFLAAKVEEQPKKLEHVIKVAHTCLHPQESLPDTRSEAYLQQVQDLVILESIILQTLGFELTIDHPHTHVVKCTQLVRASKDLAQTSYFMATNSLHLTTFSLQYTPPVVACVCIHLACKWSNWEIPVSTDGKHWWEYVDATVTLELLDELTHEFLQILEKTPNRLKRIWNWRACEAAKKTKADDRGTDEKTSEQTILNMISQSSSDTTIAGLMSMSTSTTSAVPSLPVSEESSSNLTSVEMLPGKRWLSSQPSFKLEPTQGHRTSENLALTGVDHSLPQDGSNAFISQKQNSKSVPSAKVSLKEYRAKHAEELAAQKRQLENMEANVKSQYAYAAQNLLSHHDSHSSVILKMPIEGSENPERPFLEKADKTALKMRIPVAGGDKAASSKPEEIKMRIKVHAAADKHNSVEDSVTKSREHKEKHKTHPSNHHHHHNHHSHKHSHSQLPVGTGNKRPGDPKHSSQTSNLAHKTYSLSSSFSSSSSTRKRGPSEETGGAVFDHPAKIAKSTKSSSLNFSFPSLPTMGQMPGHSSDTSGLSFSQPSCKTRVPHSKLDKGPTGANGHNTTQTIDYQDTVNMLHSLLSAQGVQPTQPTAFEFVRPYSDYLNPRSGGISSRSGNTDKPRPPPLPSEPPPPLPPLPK", "sequence (P50750 whole entry)": "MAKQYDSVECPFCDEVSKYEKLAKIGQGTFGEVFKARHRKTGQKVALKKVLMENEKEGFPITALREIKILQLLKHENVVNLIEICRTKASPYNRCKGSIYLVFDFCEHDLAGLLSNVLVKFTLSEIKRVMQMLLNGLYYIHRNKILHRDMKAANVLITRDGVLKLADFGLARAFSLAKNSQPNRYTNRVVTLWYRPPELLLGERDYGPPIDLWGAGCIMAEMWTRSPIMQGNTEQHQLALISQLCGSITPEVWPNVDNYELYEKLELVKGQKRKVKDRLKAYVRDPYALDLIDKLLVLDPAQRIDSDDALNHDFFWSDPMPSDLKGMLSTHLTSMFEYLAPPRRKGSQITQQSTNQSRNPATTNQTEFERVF", "assay": "Inhibition of CDK9/CyclinT1 (unknown origin) using (YSPTSPS)2KK as substrate", "format": "protein-complex assay", "in_short": "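Buffer was 60 mM HEPES-NaOH pH 7.5, 3 mM MgCl2, 3 mM MnCl2, vanadate, DTT and PEG. Reactions were stopped with H3PO4 and spotted on P-81 paper, which was then washed. Radioactivity was imaged; IC50 taken from dose–response curves.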"}, "HCT-116 [1]": {"system": "HCT-116", "assay": "Cell cycle arrest in human HCT116 cells assessed as accumulation at subG1 phase at 1 uM after 24 hrs by propidium iodide staining-based flow cytometric analysis (reference value: 1.4%)", "format": "functional", "in_short": "(§1)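 Sub-confluent cells treated at several concentrations for 24 h, then pulsed with 10 μM BrdU for 30 min at 37 °C before harvest. Cells were PBS-washed, fixed in 70% ethanol, denatured in 2 M HCl and neutralized. Stained with fluorescein anti-BrdU and propidium iodide; DNA content read by flow cytometry with 488 nm excitation.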"}, "K562 [2]": {"system": "K562", "assay": "Cell cycle arrest in human K562 cells assessed as accumulation at subG1 phase at 1 uM after 24 hrs by propidium iodide staining-based flow cytometric analysis (reference value: 2.4%)", "format": "functional", "in_short": "as §1"}, "K562 [3]": {"system": "K562", "assay": "Cell cycle arrest in human K562 cells assessed as accumulation at G2/M phase at 1 uM after 24 hrs by propidium iodide staining-based flow cytometric analysis (reference value: 13.8%)", "format": "functional", "in_short": "as §1"}, "HCT-116 [4]": {"system": "HCT-116", "assay": "Induction of apoptosis in human HCT116 cells assessed as decrease in MCL1 level after 24 hrs by immunoblotting analysis", "format": "functional, cell-based", "in_short": "(§2)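 Cells were treated for 24 h, harvested directly into Laemmli sample buffer, and run on SDS-PAGE. Proteins were blotted to nitrocellulose, blocked, probed overnight with primary antibodies, then with peroxidase-linked secondaries. Bands were detected by ECL with a CCD camera. PCNA and tubulin served as loading references.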"}, "K562 [5]": {"system": "K562", "assay": "Cell cycle arrest in human K562 cells assessed as accumulation at S phase after 24 hrs by BrdU incorporation assay", "format": "functional, cell-based", "in_short": "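Sub-confluent cells were exposed to compound for 24 h, then pulse-labeled with 10 μM BrdU for 30 min at 37 °C. After ethanol (70%) fixation and 2 M HCl denaturation, cells were stained with fluorescein anti-BrdU antibody plus propidium iodide. The BrdU-positive S-phase fraction was quantified by flow cytometry (488 nm laser).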"}, "HCT-116 [6]": {"system": "HCT-116", "assay": "Cell cycle arrest in human HCT116 cells assessed as accumulation at G2/M phase at 1 uM after 24 hrs by propidium iodide staining-based flow cytometric analysis (reference value: 19.6%)", "format": "functional", "in_short": "as §1"}, "HCT-116 [7]": {"system": "HCT-116", "assay": "Induction of apoptosis in human HCT116 cells assessed as caspase-3 activation up to 5 uM after 24 hrs by immunoblotting analysis", "format": "functional, cell-based", "in_short": "as §2"}, "K562 [8]": {"system": "K562", "assay": "Cytotoxicity against human K562 cells assessed as reduction in number of viable cells after 72 hrs by fluorescence assay", "format": "functional, cell-based", "conditions": "K562, 72 h", "in_short": "(§3)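 Three-fold compound dilutions tested in triplicate on cultured cells for 72 h. Viable cells detected by adding Calcein AM and reading fluorescence at 485/538 nm (ex/em).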"}, "[9]": {"target": "T1, CDK9/cyclin T1 (Homo sapiens) (UniProt O60563+P50750)", "assay": "Inhibition of CDK9/CyclinT1-mediated phosphorylation of RNA polymerase 2 at Ser5 in human HCT116 cells up to 25 uM after 24 hrs by immunoblotting analysis", "format": "cell-based", "conditions": "HCT-116", "in_short": "(§4)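 Immunoblot: cells lysed by harvesting in Laemmli sample buffer, proteins run on SDS-PAGE, electroblotted to nitrocellulose, blocked, primary antibodies overnight, peroxidase-conjugated secondaries, ECL detection by CCD camera. Antibodies included anti-phospho RNA polymerase II (S2), anti-RNA polymerase II (ARNA-3), anti-p53 (DO-1), anti-p21waf1 (118), anti-PCNA.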"}, "[10]": {"target": "T1, CDK9/cyclin T1 (Homo sapiens)", "assay": "Inhibition of CDK9/CyclinT1-mediated phosphorylation of RNA polymerase 2 at Ser2 in human K562 cells up to 25 uM after 24 hrs by immunoblotting analysis", "format": "cell-based", "in_short": "as §4"}, "K562 [11]": {"system": "K562", "assay": "Cell cycle arrest in human K562 cells assessed as accumulation at G1 phase at 1 uM after 24 hrs by propidium iodide staining-based flow cytometric analysis (reference value: 47.3%)", "format": "functional", "in_short": "as §1"}, "HCT-116 [12]": {"system": "HCT-116", "assay": "Cell cycle arrest in human HCT116 cells assessed as accumulation at G1 phase at 1 uM after 24 hrs by propidium iodide staining-based flow cytometric analysis (reference value: 48.8%)", "format": "functional", "in_short": "as §1"}, "K562 [13]": {"system": "K562", "assay": "Cell cycle arrest in human K562 cells assessed as accumulation at G2/M phase at 0.2 uM after 24 hrs by propidium iodide staining-based flow cytometric analysis (reference value: 13.8%)", "format": "functional", "in_short": "as §1"}, "HCT-116 [14]": {"system": "HCT-116", "assay": "Cytotoxicity against human HCT116 cells assessed as reduction in number of viable cells after 72 hrs by fluorescence assay", "format": "functional, cell-based", "conditions": "HCT-116, 72 h", "in_short": "as §3"}, "HCT-116 [15]": {"system": "HCT-116", "assay": "Cell cycle arrest in human HCT116 cells assessed as accumulation at subG1 phase at 0.2 uM after 24 hrs by propidium iodide staining-based flow cytometric analysis (reference value: 1.4%)", "format": "functional", "in_short": "as §1"}, "K562 [16]": {"system": "K562", "assay": "Cell cycle arrest in human K562 cells assessed as accumulation at G2/M phase at 5 uM after 24 hrs by propidium iodide staining-based flow cytometric analysis (reference value: 13.8%)", "format": "functional", "in_short": "as §1"}, "HCT-116 [17]": {"system": "HCT-116", "assay": "Cell cycle arrest in human HCT116 cells assessed as accumulation at G1 phase at 5 uM after 24 hrs by propidium iodide staining-based flow cytometric analysis (reference value: 48.8%)", "format": "functional", "in_short": "as §1"}, "[18]": {"target": "Cyclin-dependent kinase 5/CDK5 activator 1 (Homo sapiens, UniProt Q00535)", "sequence (Q00535 whole entry)": "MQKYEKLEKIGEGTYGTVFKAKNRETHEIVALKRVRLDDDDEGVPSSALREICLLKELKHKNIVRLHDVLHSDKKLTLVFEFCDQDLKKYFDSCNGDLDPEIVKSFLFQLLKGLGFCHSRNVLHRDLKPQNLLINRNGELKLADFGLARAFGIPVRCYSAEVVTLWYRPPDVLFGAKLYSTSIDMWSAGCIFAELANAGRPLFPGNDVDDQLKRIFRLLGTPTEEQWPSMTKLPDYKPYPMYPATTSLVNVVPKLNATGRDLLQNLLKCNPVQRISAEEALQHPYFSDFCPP", "sequence (Q15078 whole entry, further chain)": "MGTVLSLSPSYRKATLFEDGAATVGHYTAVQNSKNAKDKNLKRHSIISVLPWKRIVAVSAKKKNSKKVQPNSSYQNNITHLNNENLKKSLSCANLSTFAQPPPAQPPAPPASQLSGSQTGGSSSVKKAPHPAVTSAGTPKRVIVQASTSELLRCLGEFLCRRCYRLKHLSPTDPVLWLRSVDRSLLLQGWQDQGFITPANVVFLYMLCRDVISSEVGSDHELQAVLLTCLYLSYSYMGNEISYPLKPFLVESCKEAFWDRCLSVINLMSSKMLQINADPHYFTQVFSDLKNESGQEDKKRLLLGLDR", "assay": "Inhibition of CDK5/P35 (unknown origin) using histone H1 as substrate", "format": "protein-complex assay"}, "K562 [19]": {"system": "K562", "assay": "Induction of apoptosis in human K562 cells assessed as PARP cleavage up to 5 uM after 24 hrs by immunoblotting analysis", "format": "functional, cell-based", "in_short": "as §2"}, "G-361": {"system": "G-361", "assay": "Ratio of roscovitine IC50 to compound IC50 for human G361 cells", "format": "functional", "in_short": "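Cytotoxicity IC50s underlying the ratio: cells treated in triplicate with three-fold compound dilutions for 72 h, then Calcein AM added and live-cell fluorescence read at 485/538 nm (ex/em).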"}, "[20]": {"target": "T1, CDK9/cyclin T1 (Homo sapiens)", "assay": "Inhibition of CDK9/CyclinT1-mediated phosphorylation of RNA polymerase 2 at Ser2 in human HCT116 cells up to 25 uM after 24 hrs by immunoblotting analysis", "format": "cell-based", "conditions": "HCT-116", "in_short": "as §4"}, "HCT-116 [21]": {"system": "HCT-116", "assay": "Induction of apoptosis in human HCT116 cells assessed as PARP cleavage up to 5 uM after 24 hrs by immunoblotting analysis", "format": "functional, cell-based", "in_short": "as §2"}, "[22]": {"target": "Cyclin-dependent kinase 7/ cyclin H (Homo sapiens) (UniProt P51946+P50613)", "assay": "Inhibition of CDK7/CyclinH/MAT1-mediated phosphorylation of RNA polymerase 2 at Ser2 in human K562 cells up to 25 uM after 24 hrs by immunoblotting analysis", "format": "cell-based", "in_short": "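Treated cells were lysed in Laemmli buffer and separated by SDS-PAGE, then transferred to nitrocellulose. Blots were probed overnight with phospho-RNA polymerase II (S2) and total RNA polymerase II (clone ARNA-3) antibodies, followed by peroxidase secondaries. Signal was developed by ECL on a CCD camera.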"}, "K562 [23]": {"system": "K562", "assay": "Cell cycle arrest in human K562 cells assessed as accumulation at S phase at 5 uM after 24 hrs by propidium iodide staining-based flow cytometric analysis (reference value: 38.8%)", "format": "functional", "in_short": "as §1"}, "HCT-116 [24]": {"system": "HCT-116", "assay": "Cell cycle arrest in human HCT116 cells assessed as accumulation at G1 phase at 0.2 uM after 24 hrs by propidium iodide staining-based flow cytometric analysis (reference value: 48.8%)", "format": "functional", "in_short": "as §1"}},
  "note": "The source made the active and inactive calls. The rule behind the calls is not given here.",
  "data": [
    {"compound": "CC[C@@H](Nc1nc(NCc2cc(Cl)ccc2O)c2ncn(C(C)C)c2n1)C(C)O", "note": "(mixture of isomers)", "values": [
      {"measurement": "IC50", "setting": "CDK9/cyclin T1", "value": 165, "unit": "nM"},
      {"measurement": "Activity", "setting": "HCT-116 [1]", "value": 3.3, "unit": "%"},
      {"measurement": "Activity", "setting": "K562 [2]", "value": 3.3, "unit": "%"},
      {"measurement": "Activity", "setting": "K562 [3]", "value": 28.7, "unit": "%"},
      {"measurement": "Activity", "setting": "HCT-116 [4]", "value": "Dose-dependent effect"},
      {"measurement": "Activity", "setting": "K562 [5]", "value": "Dose-dependent effect"},
      {"measurement": "Activity", "setting": "HCT-116 [6]", "value": 31.8, "unit": "%"},
      {"measurement": "Activity", "setting": "HCT-116 [7]", "value": "inactive"},
      {"measurement": "IC50", "setting": "K562 [8]", "value": 3300, "unit": "nM"},
      {"measurement": "inhibition", "setting": "[9]", "value": "Active"},
      {"measurement": "inhibition", "setting": "[10]", "value": "Active"},
      {"measurement": "Activity", "setting": "K562 [11]", "value": 31.5, "unit": "%"},
      {"measurement": "Activity", "setting": "HCT-116 [12]", "value": 39.4, "unit": "%"},
      {"measurement": "Activity", "setting": "K562 [13]", "value": 25.8, "unit": "%"},
      {"measurement": "IC50", "setting": "HCT-116 [14]", "value": 2000, "unit": "nM"},
      {"measurement": "Activity", "setting": "HCT-116 [15]", "value": 1.5, "unit": "%"},
      {"measurement": "Activity", "setting": "K562 [16]", "value": 31.5, "unit": "%"},
      {"measurement": "Activity", "setting": "HCT-116 [17]", "value": 29.5, "unit": "%"},
      {"measurement": "IC50", "setting": "[18]", "value": 71, "unit": "nM"},
      {"measurement": "Activity", "setting": "K562 [19]", "value": "Active"},
      {"measurement": "Ratio IC50", "setting": "G-361", "value": ">9"},
      {"measurement": "inhibition", "setting": "[20]", "value": "Active"},
      {"measurement": "Activity", "setting": "HCT-116 [21]", "value": "Active"},
      {"measurement": "inhibition", "setting": "[22]", "value": "Active"},
      {"measurement": "Activity", "setting": "K562 [23]", "value": 27.8, "unit": "%"},
      {"measurement": "Activity", "setting": "HCT-116 [24]", "value": 45.6, "unit": "%"}
    ]}
  ]
}
